Data set [1] in a line: Growth inhibition of human bladder cancer cells after 72 hrs by CellTiter-Glo or CCK-8 assay. The class given is functional. To be noted: Bladder cancer cell. A general note: In ATP-based viability assays light output follows the ATP content of the culture.
Data set [2] addresses T1, Tyrosine-protein kinase JAK3 (Homo sapiens) (UniProt P52333).
T1 sequence (whole entry): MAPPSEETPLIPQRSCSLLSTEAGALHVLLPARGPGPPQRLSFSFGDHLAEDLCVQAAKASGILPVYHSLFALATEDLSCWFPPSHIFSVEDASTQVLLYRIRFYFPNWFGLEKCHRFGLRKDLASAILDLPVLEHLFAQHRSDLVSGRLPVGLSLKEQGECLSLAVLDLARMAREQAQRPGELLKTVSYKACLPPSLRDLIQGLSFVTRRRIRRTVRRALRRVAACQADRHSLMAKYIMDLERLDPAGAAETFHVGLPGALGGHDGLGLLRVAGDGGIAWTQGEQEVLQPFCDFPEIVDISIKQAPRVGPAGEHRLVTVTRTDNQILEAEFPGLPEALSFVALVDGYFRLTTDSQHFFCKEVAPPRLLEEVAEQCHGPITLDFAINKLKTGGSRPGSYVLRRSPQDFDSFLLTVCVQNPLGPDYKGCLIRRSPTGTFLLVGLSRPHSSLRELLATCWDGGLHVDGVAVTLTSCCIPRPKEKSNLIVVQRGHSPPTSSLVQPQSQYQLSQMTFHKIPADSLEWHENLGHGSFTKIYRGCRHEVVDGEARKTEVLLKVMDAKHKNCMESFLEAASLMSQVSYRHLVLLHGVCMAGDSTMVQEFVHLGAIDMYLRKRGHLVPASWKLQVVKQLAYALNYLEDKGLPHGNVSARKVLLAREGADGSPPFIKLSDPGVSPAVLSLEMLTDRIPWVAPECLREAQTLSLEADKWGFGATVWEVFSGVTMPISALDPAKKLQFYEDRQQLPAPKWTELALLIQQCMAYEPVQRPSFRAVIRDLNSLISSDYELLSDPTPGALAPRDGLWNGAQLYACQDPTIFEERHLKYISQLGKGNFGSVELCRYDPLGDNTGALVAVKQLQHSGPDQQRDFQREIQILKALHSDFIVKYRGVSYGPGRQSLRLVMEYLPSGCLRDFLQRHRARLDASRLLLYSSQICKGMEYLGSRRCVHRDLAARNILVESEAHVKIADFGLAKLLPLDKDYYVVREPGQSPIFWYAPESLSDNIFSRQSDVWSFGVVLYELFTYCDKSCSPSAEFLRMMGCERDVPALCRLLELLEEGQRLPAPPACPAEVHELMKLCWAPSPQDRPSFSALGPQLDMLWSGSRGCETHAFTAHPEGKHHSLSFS
Description: Inhibition of recombinant TEL-fused JAK3 (unknown origin) expressed in mouse BAF3 cells assessed as growth inhibition after 72 hrs by CellTiter-Glo or CCK-8 assay. Type of data set: cell-based. The gist of the method:
(§1)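 Isogenic murine BaF3 cells transformed with TEL-fused kinases, whose proliferation depends on the fused kinase, were used. Parental BaF3 cells served as the general selectivity counter-screen. The anti-proliferative read-out was reported as GI50.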

For data set [3], the target named is Epidermal growth factor receptor (Homo sapiens) (UniProt P00533). Description: Inhibition of recombinant TEL-fused EGFR (unknown origin) expressed in mouse BAF3 cells assessed as growth inhibition after 72 hrs by CellTiter-Glo or CCK-8 assay. Type of data set: cell-based. In outline: as §1
Chain of Epidermal growth factor receptor (Homo sapiens) (P00533 whole entry, the tested form may be a part): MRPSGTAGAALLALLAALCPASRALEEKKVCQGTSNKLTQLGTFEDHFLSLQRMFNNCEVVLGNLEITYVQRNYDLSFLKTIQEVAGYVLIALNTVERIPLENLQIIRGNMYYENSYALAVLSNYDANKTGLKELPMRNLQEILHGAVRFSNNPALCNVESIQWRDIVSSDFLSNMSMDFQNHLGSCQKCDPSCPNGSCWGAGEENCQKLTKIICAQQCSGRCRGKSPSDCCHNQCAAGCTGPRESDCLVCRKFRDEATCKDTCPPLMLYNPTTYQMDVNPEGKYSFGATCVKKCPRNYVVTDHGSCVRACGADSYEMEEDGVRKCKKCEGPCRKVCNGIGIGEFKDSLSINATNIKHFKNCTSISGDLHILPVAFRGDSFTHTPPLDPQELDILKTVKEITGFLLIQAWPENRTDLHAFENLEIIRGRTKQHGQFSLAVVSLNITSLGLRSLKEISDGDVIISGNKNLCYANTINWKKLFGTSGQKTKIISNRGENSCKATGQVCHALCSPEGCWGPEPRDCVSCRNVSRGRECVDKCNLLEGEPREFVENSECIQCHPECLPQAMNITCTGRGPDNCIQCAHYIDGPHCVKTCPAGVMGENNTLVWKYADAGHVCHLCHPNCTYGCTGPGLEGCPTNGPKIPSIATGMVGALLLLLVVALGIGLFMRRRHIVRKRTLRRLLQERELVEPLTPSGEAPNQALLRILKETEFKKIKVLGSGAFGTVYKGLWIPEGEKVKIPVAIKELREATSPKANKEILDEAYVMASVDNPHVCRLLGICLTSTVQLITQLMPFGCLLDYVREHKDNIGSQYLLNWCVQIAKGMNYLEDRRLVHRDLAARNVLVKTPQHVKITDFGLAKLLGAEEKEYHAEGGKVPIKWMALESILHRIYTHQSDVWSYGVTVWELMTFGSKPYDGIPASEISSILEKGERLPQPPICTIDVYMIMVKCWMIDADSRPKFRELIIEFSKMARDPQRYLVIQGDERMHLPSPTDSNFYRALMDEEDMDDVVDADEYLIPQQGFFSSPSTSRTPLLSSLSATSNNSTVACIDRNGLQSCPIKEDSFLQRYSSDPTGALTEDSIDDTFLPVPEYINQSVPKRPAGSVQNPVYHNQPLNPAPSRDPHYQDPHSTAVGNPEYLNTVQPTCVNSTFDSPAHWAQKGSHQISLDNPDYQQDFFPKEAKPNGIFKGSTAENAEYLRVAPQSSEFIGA
The subject of a further data set is J82. Description: Growth inhibition of human J82 cells after 72 hrs by CellTiter-Glo or CCK-8 assay. The class given is functional. The conditions noted are these: J82, 72 h.
Data set [4] concerns the target Receptor-type tyrosine-protein kinase FLT3 (Homo sapiens) (UniProt P36888). Description: Inhibition of recombinant TEL-fused FLT3 (unknown origin) expressed in mouse BAF3 cells assessed as growth inhibition after 72 hrs by CellTiter-Glo or CCK-8 assay. Type of data set: cell-based. The gist of the method:
as §1

Data set [5] is described as follows: Cmax in Sprague-Dawley rat at 10 mg/kg, po up to 24 hrs. Type of data set: ADME, organism-based. Further details: dose 10 mg/kg, route oral. The conditions noted are these: in vivo. The gist of the method:
(§2)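 Sprague Dawley rats given a single i.v. dose of 1 mg/kg or an oral dose of 10 mg/kg. Plasma AUC(0-t), AUC(0-∞), MRT(0-t), T1/2, Tmax and Cmax were derived and reported as mean±SD.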

Data set [6] can be described thus: Half-life in Sprague-Dawley rat at 1 mg/kg, iv. To be noted: in vivo. Type of data set: ADME, organism-based. In outline: as §2
A short description of data set [7]: Tmax in Sprague-Dawley rat at 1 mg/kg, iv. The class given is ADME, organism-based. To be noted: in vivo. In outline:
as §2

The next data set concerns EJ. Description: Growth inhibition of human EJ cells after 72 hrs by CellTiter-Glo or CCK-8 assay. Type of data set: functional.
The next data set relates to T-24. Description: Growth inhibition of human T24 cells after 72 hrs by CellTiter-Glo or CCK-8 assay. Type of data set: functional. The conditions noted are these: T-24, 72 h.
The subject of another data set is CWR22R. Nature of the data set: Growth inhibition of human 22Rv1 cells after 72 hrs by CellTiter-Glo or CCK-8 assay. The class given is functional. The conditions noted are these: 22Rv1, 72 h.
The target in data set [8] is Tyrosine-protein kinase ABL1 (Homo sapiens) (UniProt P00519). Description: Inhibition of human nonphosphorylated ABL1 (229 to 512 amino acid residues) expressed in mammalian expression system assessed as remaining activity at 1 uM by KINOMEscan assay relative to control. The gist of the method:
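KINOMEscan competition binding panel of 468 kinases, with the compound tested at 1 µM. Binding is expressed as percent of control relative to DMSO.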

Data set [9] in a line: AUC (0 to infinity) in Sprague-Dawley rat at 1 mg/kg, iv up to 8 hrs. The class given is ADME, organism-based. Further details: dose 1 mg/kg, route intravenous, time infinity. The conditions noted are these: in vivo. In outline: as §2
Another data set relates to DU-145. Description: Growth inhibition of human DU145 cells after 72 hrs by CellTiter-Glo or CCK-8 assay. To be noted: DU-145, 72 h. Type of data set: functional.
Data set [10] concerns the target Platelet-derived growth factor receptor beta (Homo sapiens) (UniProt P09619). Nature of the data set: Inhibition of recombinant TEL-fused PDGFR-beta (unknown origin) expressed in mouse BAF3 cells assessed as growth inhibition after 72 hrs by CellTiter-Glo or CCK-8 assay. The class given is cell-based. The gist of the method: as §1
Data set [11] has as its target Tyrosine-protein kinase ABL1 (Homo sapiens) (UniProt P00519). Description: Inhibition of recombinant TEL-fused ABL (unknown origin) expressed in mouse BAF3 cells assessed as growth inhibition after 72 hrs by CellTiter-Glo or CCK-8 assay. Type of data set: cell-based. The gist of the method:
as §1

The nature of data set [12]: Cmax in Sprague-Dawley rat at 1 mg/kg, iv up to 8 hrs. Type of data set: ADME, organism-based. Further details: dose 1 mg/kg, route intravenous. The conditions noted are these: in vivo. In outline: as §2
For data set [13], the target named is Mast/stem cell growth factor receptor Kit (Homo sapiens) (UniProt P10721). Nature of the data set: Inhibition of recombinant TEL-fused c-KIT (unknown origin) expressed in mouse BAF3 cells assessed as growth inhibition after 72 hrs by CellTiter-Glo or CCK-8 assay. Type of data set: cell-based. The gist of the method:
as §1

The nature of data set [14]: AUC (0 to infinity) in Sprague-Dawley rat at 10 mg/kg, po up to 24 hrs. Type of data set: ADME, organism-based. Further details: dose 10 mg/kg, time infinity, route oral. The conditions noted are these: in vivo. The gist of the method:
as §2

The nature of data set [15]: Half-life in Sprague-Dawley rat at 10 mg/kg, po. The class given is ADME, organism-based. To be noted: in vivo. The gist of the method:
as §2

Data set [16] can be described thus: Growth inhibition of mouse BAF3 cells after 72 hrs by CellTiter-Glo or CCK-8 assay. Type of data set: cell-based. In outline:
as §1

The next data set deals with 769-P. Description: Growth inhibition of human 769-P cells after 72 hrs by CellTiter-Glo or CCK-8 assay. Type of data set: functional.
The next data set deals with 5637. Nature of the data set: Growth inhibition of human 5637 cells after 72 hrs by CellTiter-Glo or CCK-8 assay. To be noted: Homo sapiens, 5637, 72 h. Type of data set: functional.
The nature of data set [17]: AUC (0 to t) in Sprague-Dawley rat at 1 mg/kg, iv up to 8 hrs. The class given is ADME, organism-based. Further details: time < 8 hr, dose 1 mg/kg, route intravenous. To be noted: in vivo. The gist of the method: as §2

Chain of Tyrosine-protein kinase ABL1 (Homo sapiens) (P00519 whole entry, the tested form may be a part): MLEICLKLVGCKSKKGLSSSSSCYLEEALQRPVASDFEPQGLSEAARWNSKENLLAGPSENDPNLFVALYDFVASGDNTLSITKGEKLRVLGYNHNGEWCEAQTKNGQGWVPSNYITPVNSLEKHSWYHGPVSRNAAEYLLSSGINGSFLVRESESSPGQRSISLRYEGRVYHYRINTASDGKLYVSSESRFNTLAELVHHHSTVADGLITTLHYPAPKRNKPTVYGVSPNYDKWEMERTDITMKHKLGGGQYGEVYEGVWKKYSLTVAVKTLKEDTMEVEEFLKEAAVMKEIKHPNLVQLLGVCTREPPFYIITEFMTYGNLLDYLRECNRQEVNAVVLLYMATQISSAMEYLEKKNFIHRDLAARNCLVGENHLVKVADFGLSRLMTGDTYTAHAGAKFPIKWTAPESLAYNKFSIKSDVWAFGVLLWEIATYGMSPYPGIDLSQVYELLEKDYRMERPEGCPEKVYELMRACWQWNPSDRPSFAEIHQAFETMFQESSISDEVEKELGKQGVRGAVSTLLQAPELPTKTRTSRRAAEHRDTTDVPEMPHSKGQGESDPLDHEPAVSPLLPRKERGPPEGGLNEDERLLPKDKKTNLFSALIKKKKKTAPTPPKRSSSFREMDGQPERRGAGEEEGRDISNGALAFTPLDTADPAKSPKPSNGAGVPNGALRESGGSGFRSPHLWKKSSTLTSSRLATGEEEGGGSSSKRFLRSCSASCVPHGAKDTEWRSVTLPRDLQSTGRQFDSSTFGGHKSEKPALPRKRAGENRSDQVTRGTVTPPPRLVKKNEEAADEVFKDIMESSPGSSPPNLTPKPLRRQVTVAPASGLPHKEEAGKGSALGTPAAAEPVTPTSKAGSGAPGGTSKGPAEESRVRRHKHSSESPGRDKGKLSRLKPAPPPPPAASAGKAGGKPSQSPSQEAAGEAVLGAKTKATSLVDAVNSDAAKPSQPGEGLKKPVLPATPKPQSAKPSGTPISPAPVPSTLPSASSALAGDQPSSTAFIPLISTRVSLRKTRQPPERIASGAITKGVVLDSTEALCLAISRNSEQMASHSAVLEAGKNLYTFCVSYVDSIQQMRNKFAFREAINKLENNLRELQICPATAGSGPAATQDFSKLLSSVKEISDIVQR
Chain of Receptor-type tyrosine-protein kinase FLT3 (Homo sapiens) (P36888 whole entry, the tested form may be a part): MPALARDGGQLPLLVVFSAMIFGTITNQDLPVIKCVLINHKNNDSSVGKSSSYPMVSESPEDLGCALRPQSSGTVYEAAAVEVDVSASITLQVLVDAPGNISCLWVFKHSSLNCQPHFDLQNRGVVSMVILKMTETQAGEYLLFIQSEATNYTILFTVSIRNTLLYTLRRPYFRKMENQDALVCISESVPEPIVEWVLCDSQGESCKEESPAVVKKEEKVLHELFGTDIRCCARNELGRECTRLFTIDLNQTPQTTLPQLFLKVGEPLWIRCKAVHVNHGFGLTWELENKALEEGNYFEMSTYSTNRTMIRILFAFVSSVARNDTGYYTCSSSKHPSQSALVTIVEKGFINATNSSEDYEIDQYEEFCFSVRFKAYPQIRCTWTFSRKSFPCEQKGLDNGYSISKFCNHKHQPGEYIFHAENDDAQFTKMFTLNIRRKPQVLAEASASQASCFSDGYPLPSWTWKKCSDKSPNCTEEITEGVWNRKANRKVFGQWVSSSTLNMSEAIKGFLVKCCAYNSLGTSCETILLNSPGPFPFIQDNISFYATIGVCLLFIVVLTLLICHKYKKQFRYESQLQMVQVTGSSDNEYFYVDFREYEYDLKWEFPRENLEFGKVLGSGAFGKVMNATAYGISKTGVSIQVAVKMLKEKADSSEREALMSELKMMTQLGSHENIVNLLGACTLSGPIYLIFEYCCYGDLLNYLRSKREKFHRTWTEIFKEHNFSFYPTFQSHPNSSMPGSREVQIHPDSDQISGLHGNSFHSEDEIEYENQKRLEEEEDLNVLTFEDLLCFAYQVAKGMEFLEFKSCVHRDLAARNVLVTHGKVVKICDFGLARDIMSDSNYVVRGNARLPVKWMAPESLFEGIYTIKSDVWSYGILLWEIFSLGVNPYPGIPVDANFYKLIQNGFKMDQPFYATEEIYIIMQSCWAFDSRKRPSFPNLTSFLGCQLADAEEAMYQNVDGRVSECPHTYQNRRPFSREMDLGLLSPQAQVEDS
Chain of Platelet-derived growth factor receptor beta (Homo sapiens) (P09619 whole entry, the tested form may be a part): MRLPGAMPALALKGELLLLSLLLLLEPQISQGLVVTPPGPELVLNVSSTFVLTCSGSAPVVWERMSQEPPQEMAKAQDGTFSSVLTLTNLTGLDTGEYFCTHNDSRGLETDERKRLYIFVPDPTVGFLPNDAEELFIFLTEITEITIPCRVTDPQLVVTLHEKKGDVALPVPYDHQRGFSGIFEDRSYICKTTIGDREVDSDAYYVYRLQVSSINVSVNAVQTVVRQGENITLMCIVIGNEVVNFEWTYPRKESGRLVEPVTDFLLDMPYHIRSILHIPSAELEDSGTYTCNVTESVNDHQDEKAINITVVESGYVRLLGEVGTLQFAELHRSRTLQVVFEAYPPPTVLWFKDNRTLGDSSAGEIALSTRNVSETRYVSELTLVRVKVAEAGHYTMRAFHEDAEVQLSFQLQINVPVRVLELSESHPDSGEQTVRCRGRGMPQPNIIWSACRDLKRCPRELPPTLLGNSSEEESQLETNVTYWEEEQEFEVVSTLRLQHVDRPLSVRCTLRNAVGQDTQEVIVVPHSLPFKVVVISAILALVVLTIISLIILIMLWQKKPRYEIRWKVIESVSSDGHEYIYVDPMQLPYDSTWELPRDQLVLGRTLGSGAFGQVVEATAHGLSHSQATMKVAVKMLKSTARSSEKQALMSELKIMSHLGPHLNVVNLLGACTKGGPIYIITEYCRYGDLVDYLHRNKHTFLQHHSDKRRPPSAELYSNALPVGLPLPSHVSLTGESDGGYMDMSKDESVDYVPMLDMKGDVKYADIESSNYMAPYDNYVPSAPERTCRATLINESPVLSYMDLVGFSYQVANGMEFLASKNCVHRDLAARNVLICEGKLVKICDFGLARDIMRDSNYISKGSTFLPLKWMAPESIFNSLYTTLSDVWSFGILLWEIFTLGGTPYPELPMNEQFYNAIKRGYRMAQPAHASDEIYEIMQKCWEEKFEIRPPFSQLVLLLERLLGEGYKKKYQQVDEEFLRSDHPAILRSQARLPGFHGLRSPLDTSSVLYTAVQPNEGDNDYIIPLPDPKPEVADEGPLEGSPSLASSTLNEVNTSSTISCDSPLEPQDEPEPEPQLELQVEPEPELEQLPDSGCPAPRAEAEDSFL

As usually defined, the GI50 is the concentration at which growth is held to half of that of the control. The Cmax is the maximum level reached in the sampled fluid or tissue. In general, half-life refers to the time needed for the level to fall by half in the phase considered. Read a low half-life as fast loss. As a reminder, the Tmax is the time from dosing to the highest level. One may read the AUC(0-inf) as the area under the concentration-time curve extrapolated to infinity. A lower AUC(0-inf) goes with low exposure. In general, AUC(0-t) refers to exposure summed from dosing to a finite time, without extrapolation to infinity. With `C=CC(=O)Nc1cc(Nc2ncc(C(=O)Nc3cc(NC(=O)c4cc(OC)c(OC)c(OC)c4)ccc3C)c(NC)n2)ccc1C`, the GI50 in data set [1] is 8.87 µM; in [2], greater than 10 µM; in data set [3], greater than 10 µM; in the data set on J82, 5.78 µM; in [4], greater than 10 µM; in the data set with EJ it was greater than 10 µM. Also, the GI50 with T-24 was determined as 8.98 µM; in the data set with CWR22R it was 3.45 µM; in the data set on DU-145 it was 7.89 µM; in data set [10], 0.91 µM; in data set [11] it was 2.56 µM; in data set [13] it was 2.01 µM. Besides, the GI50 in the data set on 769-P and with 5637 was greater than 10 µM in each case. In addition, the Cmax in data set [5] came to 5.58 ng/mL; in [12], 13600 ng/mL. The half-life in data set [6] is 48 min; in data set [15], 367 min. Also, the Tmax in [7] was determined as 1.02 min. Further, the Activity in data set [8] was determined as 0.7%. Also, the AUC(0-inf) in [9] was 1390 ng·h/mL; in data set [14], 27.6 ng·h/mL. In data set [16], the GI50 at 72 h is greater than 10 µM. Besides, the area under the curve AUC(0-t) at 8 h in data set [17] is 1390 ng·h/mL.
